Test results from ChEMBL document CHEMBL1212781, “VIM-19, a metallo-beta-lactamase with increased carbapenemase activity from Escherichia coli and Klebsiella pneumoniae” (2010).
In brackets after ≈: the same amount, converted by molar mass.

Legend:
Klebsiella pneumoniae [1] = assay: Antimicrobial activity in Klebsiella pneumoniae DIH-2 clinical isolate expressing beta-lactamase VIM-19 by Etest; type: functional
Escherichia coli [2] = assay: microbe, parasite or virus in culture; type: functional; conditions: TOP10
Escherichia coli [3] = assay: microbe, parasite or virus in culture; type: functional; conditions: TOP10; remark: listed apart in the source
Escherichia coli [4] = assay: microbe, parasite or virus in culture; type: functional; conditions: TOP10; remark: listed apart in the source
Escherichia coli [5] = assay: microbe, parasite or virus in culture; type: functional; conditions: TOP10; remark: listed apart in the source
Escherichia coli [6] = assay: Antimicrobial activity in Escherichia coli J53 transconjugate with Escherichia coli DIH-1 expressing natural plasmid containing beta-lactamase VIM-19; type: functional
Outline: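 Transconjugants came from liquid mating-out at 37°C with azide-resistant E. coli J53 as recipient, selected on agar with amoxicillin (50 μg/ml) plus azide (100 μg/ml). MICs were then read by Etest on Mueller-Hinton agar at 37°C and interpreted per CLSI.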

Escherichia coli [7] = assay: Antimicrobial activity in Escherichia coli TOP10 strain; type: functional
Outline: (§1)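 MICs were determined by Etest on Mueller-Hinton agar plates incubated at 37°C. Susceptibility was interpreted according to CLSI guidelines.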

Escherichia coli [8] = assay: Antimicrobial activity in Escherichia coli J53 strain; type: functional; outline: as §1
Escherichia coli [9] = assay: Antimicrobial activity in Escherichia coli DIH-1 expressing beta-lactamase VIM-19 by Etest; type: functional
Outline: (§2)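 MICs read by Etest on Mueller-Hinton agar incubated at 37°C. Susceptibility was categorized according to CLSI guidelines. Transconjugants were obtained in E. coli J53 by liquid mating at 37°C, with selection on agar containing amoxicillin (50 μg/ml) and azide (100 μg/ml).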

[10] = system: CC(C)(O/N=C(\C(=O)N[C@@H]1C(=O)N2C(C(=O)[O-])=C(C[n+]3ccccc3)CS[C@H]12)c1csc(N)n1)C(=O)O; assay: (§3) Hydrolytic activity of beta-lactamase VIM-1 expressed in Escherichia coli TOP10 by spectrophotometry
[11] = system: CC1(C)S[C@@H]2[C@H](NC(=O)Cc3ccccc3)C(=O)N2[C@H]1C(=O)O; assay: as §3
[12] = system: CCN1CCN(C(=O)N[C@@H](C(=O)N[C@@H]2C(=O)N3[C@@H]2SC(C)(C)[C@@H]3C(=O)O)c2ccccc2)C(=O)C1=O; assay: as §3
[13] = system: CO/N=C(\C(=O)N[C@@H]1C(=O)N2C(C(=O)O)=C(COC(C)=O)CS[C@H]12)c1csc(N)n1; assay: as §3
[14] = system: CO[C@@]1(NC(=O)Cc2cccs2)C(=O)N2C(C(=O)O)=C(COC(N)=O)CS[C@@H]21; assay: as §3
[15] = system: C[C@@H](O)[C@H]1C(=O)N2C(C(=O)O)=C(S[C@@H]3CN[C@H](C(=O)N(C)C)C3)[C@H](C)[C@H]12; assay: as §3
[16] = system: CC(C)(O/N=C(\C(=O)N[C@@H]1C(=O)N2C(C(=O)[O-])=C(C[n+]3ccccc3)CS[C@H]12)c1csc(N)n1)C(=O)O; assay: (§4) Ratio of Kcat to Km for beta-lactamase VIM-1 expressed in Escherichia coli TOP10 by spectrophotometry
[17] = system: CC1(C)S[C@@H]2[C@H](NC(=O)Cc3ccccc3)C(=O)N2[C@H]1C(=O)O; assay: as §4
[18] = system: CCN1CCN(C(=O)N[C@@H](C(=O)N[C@@H]2C(=O)N3[C@@H]2SC(C)(C)[C@@H]3C(=O)O)c2ccccc2)C(=O)C1=O; assay: as §4
[19] = system: CO/N=C(\C(=O)N[C@@H]1C(=O)N2C(C(=O)O)=C(COC(C)=O)CS[C@H]12)c1csc(N)n1; assay: as §4
[20] = system: CO[C@@]1(NC(=O)Cc2cccs2)C(=O)N2C(C(=O)O)=C(COC(N)=O)CS[C@@H]21; assay: as §4
[21] = system: C[C@@H](O)[C@H]1C(=O)N2C(C(=O)O)=C(S[C@@H]3CN[C@H](C(=O)N(C)C)C3)[C@H](C)[C@H]12; assay: as §4
Escherichia coli [22] = assay: Antimicrobial activity in Escherichia coli DIH-1 expressing beta-lactamase VIM-19 by Etest in presence of 4 ug/ml clavulanic acid; type: functional; outline: as §2
Klebsiella pneumoniae [23] = assay: Antimicrobial activity in Klebsiella pneumoniae DIH-2 clinical isolate expressing beta-lactamase VIM-19 by Etest in presence of 4 ug/ml clavulanic acid; type: functional; outline: as §2
Escherichia coli [24] = assay: Antimicrobial activity in Escherichia coli TOP10 hourbouring recombinant plasmid VIM-19 by Etest in presence of 4 ug/ml clavulanic acid; type: functional; outline: as §2
Escherichia coli [25] = assay: Antimicrobial activity in Escherichia coli TOP10 hourbouring recombinant plasmid VIM-4 by Etest in presence of 4 ug/ml clavulanic acid; type: functional; outline: as §2
Escherichia coli [26] = assay: Antimicrobial activity in Escherichia coli J53 transconjugate with Escherichia coli DIH-1 expressing natural plasmid containing beta-lactamase VIM-19 in presence of 4 ug/ml clavulanic acid; type: functional; outline: as §2
Escherichia coli [27] = assay: Antimicrobial activity in Escherichia coli TOP10 strain in presence of 4 ug/ml clavulanic acid; type: functional
Outline: (§5)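 MIC by Etest on Mueller-Hinton agar plates at 37°C, with susceptibility interpreted per CLSI guidelines.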

Escherichia coli [28] = assay: Antimicrobial activity in Escherichia coli J53 strain in presence of 4 ug/ml clavulanic acid; type: functional; outline: as §5

In the case of C[C@@H](O)[C@H]1C(=O)N2C(C(=O)O)=C(S[C@@H]3CN[C@H](C(=O)N(C)C)C3)[C@H](C)[C@H]12 [MEROPENEM], the MIC (Klebsiella pneumoniae [1]) is reported as 4 µg/mL (≈ 10.4 µM), the MIC (Escherichia coli [2]) is reported as 1 µg/mL (≈ 2.61 µM) and the MIC (Escherichia coli [3]) is reported as 1 µg/mL (≈ 2.61 µM). It also gave an MIC (Escherichia coli [4]) of 0.25 µg/mL (≈ 0.652 µM), an MIC (Escherichia coli [5]) of 0.25 µg/mL (≈ 0.652 µM) and an MIC (Escherichia coli [6]) of 0.5 µg/mL (≈ 1.3 µM). For the same molecule, the MIC (Escherichia coli [7]) was 0.016 µg/mL (≈ 0.0417 µM) and the MIC (Escherichia coli [8]) was 0.016 µg/mL (≈ 0.0417 µM).
CC(C)(O/N=C(\C(=O)N[C@@H]1C(=O)N2C(C(=O)[O-])=C(C[n+]3ccccc3)CS[C@H]12)c1csc(N)n1)C(=O)O [CEFTAZIDIME] showed an MIC (Escherichia coli [9]) of over 512 µg/mL, an MIC (Klebsiella pneumoniae [1]) of 128 µg/mL (≈ 234 µM) and an MIC (Escherichia coli [2]) of 32 µg/mL (≈ 58.5 µM). The MIC (Escherichia coli [3]) was 32 µg/mL (≈ 58.5 µM), the MIC (Escherichia coli [4]) was 512 µg/mL (≈ 937 µM) and the MIC (Escherichia coli [5]) was 512 µg/mL (≈ 937 µM). For the same molecule, the MIC (Escherichia coli [6]) was 32 µg/mL (≈ 58.5 µM), the MIC (Escherichia coli [7]) was 0.06 µg/mL (≈ 0.11 µM) and the MIC (Escherichia coli [8]) was 0.06 µg/mL (≈ 0.11 µM).
For CO[C@@]1(NC(=O)Cc2cccs2)C(=O)N2C(C(=O)O)=C(COC(N)=O)CS[C@@H]21 [CEFOXITIN], the MIC (Escherichia coli [9]) was over 512 µg/mL, the MIC (Klebsiella pneumoniae [1]) was over 512 µg/mL and the MIC (Escherichia coli [2]) was 256 µg/mL (≈ 599 µM). It also gave an MIC (Escherichia coli [3]) of 256 µg/mL (≈ 599 µM), an MIC (Escherichia coli [4]) of 256 µg/mL (≈ 599 µM) and an MIC (Escherichia coli [5]) of 256 µg/mL (≈ 599 µM). For the same molecule, the MIC (Escherichia coli [6]) was 256 µg/mL (≈ 599 µM), the MIC (Escherichia coli [7]) was 4 µg/mL (≈ 9.36 µM) and the MIC (Escherichia coli [8]) was 4 µg/mL (≈ 9.36 µM).
For CO/N=C(\C(=O)N[C@@H]1C(=O)N2C(C(=O)O)=C(COC(C)=O)CS[C@H]12)c1csc(N)n1 [CEFOTAXIME], the MIC (Escherichia coli [9]) was over 512 µg/mL, the MIC (Klebsiella pneumoniae [1]) was over 512 µg/mL and the MIC (Escherichia coli [2]) was 64 µg/mL (≈ 141 µM). The MIC (Escherichia coli [3]) was 64 µg/mL (≈ 141 µM), the MIC (Escherichia coli [4]) was 32 µg/mL (≈ 70.3 µM) and the MIC (Escherichia coli [5]) was 64 µg/mL (≈ 141 µM). The MIC (Escherichia coli [6]) was 64 µg/mL (≈ 141 µM), the MIC (Escherichia coli [7]) was 0.12 µg/mL (≈ 0.263 µM) and the MIC (Escherichia coli [8]) was 0.12 µg/mL (≈ 0.263 µM).
Molecule “BlaVIM-1 (Escherichia coli) (from UniProt Q8GDC1)” has a Km [10] of 800 µM, a kcat [10] of 60 s⁻¹ and a Km [11] of 850 µM. It also gave a Km [12] of 3500 µM, a Km [13] of 250 µM and a Km [14] of 130 µM. The Km [15] was 50 µM, the kcat/Km [16] was 100000 M⁻¹ s⁻¹ and the kcat/Km [17] was 50000 M⁻¹ s⁻¹. The kcat/Km [18] was 500000 M⁻¹ s⁻¹, the kcat/Km [19] was 700000 M⁻¹ s⁻¹ and the kcat/Km [20] was 200000 M⁻¹ s⁻¹. It also gave a kcat/Km [21] of 300000 M⁻¹ s⁻¹.
Molecule CO/N=C(\C(=O)N[C@@H]1C(=O)N2C(C(=O)O)=C(COC(N)=O)CS[C@H]12)c1ccco1 [CEFUROXIME] has an MIC (Escherichia coli [9]) of over 512 µg/mL, an MIC (Klebsiella pneumoniae [1]) of over 512 µg/mL and an MIC (Escherichia coli [2]) of over 512 µg/mL. It also gave an MIC (Escherichia coli [3]) of over 512 µg/mL, an MIC (Escherichia coli [6]) of over 512 µg/mL and an MIC (Escherichia coli [7]) of 2 µg/mL (≈ 4.71 µM). The MIC (Escherichia coli [8]) was 4 µg/mL (≈ 9.43 µM).
In the case of CC1(C)S[C@@H]2[C@H](NC(=O)[C@H](N)c3ccc(O)cc3)C(=O)N2[C@H]1C(=O)O [AMOXICILLIN], the MIC (Escherichia coli [9]) is reported as over 512 µg/mL, the MIC (Klebsiella pneumoniae [1]) is reported as over 512 µg/mL and the MIC (Escherichia coli [2]) is reported as over 512 µg/mL. For the same molecule, the MIC (Escherichia coli [3]) was over 512 µg/mL, the MIC (Escherichia coli [6]) was over 512 µg/mL and the MIC (Escherichia coli [7]) was 4 µg/mL (≈ 10.9 µM). The MIC (Escherichia coli [8]) was 4 µg/mL (≈ 10.9 µM), the MIC (Escherichia coli [22]) was over 512 µg/mL and the MIC (Klebsiella pneumoniae [23]) was over 512 µg/mL. For the same molecule, the MIC (Escherichia coli [24]) was over 512 µg/mL, the MIC (Escherichia coli [25]) was over 512 µg/mL and the MIC (Escherichia coli [26]) was over 512 µg/mL. It also gave an MIC (Escherichia coli [27]) of 4 µg/mL and an MIC (Escherichia coli [28]) of 4 µg/mL.
